Source: ChEMBL document CHEMBL1130016 (J Med Chem, 1997)

Legend:
[1] = target: Monoamine transporters; serotonin & dopamine (Rattus norvegicus) (UniProt P31652+P23977); assay: Ratio of inhibitory activity against Serotonin Transporter compared to Dopamine Transporter; format: protein assay
Method in brief: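 Selectivity is expressed as SERT/DAT, the ratio of binding values from rat striatal membranes. SERT was labelled with [3H]citalopram and DAT with [3H]WIN 35,428. Binding was ended by filtration and counted by scintillation. Values come from three independent experiments, each run in triplicate.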

[2] = target: Sodium-dependent serotonin transporter (Rattus norvegicus, UniProt P31652); assay: In vitro inhibition of [3H]citalopram binding to serotonin transporter on rat striatal membranes.; format: cell membranes, Membrane
Method in brief: (§1)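 Compounds dissolved in 10% DMSO. Incubation ended by filtration, and filter-bound radioactivity was counted by liquid scintillation at about 35% efficiency for 3H. IC50 values were determined. Mean ± SEM of three independent experiments, each in triplicate.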

[3] = target: Sodium-dependent dopamine transporter (Rattus norvegicus, UniProt P23977); assay: In vitro inhibition of [3H]WIN-35 428 binding to dopamine transporter on rat striatal membranes.; format: cell membranes, Membrane; method in brief: as §1
Chain of Sodium-dependent dopamine transporter (P23977 whole entry): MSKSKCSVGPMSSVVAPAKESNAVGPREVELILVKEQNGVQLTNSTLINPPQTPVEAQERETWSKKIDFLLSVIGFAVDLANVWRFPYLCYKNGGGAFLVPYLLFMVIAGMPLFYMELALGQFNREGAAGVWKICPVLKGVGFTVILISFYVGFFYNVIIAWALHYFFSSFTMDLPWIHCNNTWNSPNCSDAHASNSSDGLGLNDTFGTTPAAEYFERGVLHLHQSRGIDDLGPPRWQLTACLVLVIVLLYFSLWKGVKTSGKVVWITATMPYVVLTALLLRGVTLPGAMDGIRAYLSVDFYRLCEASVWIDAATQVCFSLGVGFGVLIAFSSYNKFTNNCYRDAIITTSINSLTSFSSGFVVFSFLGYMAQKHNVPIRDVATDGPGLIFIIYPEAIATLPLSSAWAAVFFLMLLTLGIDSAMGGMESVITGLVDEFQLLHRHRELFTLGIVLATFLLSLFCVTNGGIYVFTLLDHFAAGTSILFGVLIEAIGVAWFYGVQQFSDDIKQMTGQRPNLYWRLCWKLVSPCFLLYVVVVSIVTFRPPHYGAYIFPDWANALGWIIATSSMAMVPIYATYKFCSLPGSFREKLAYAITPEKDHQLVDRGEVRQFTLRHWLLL

Chain of Monoamine transporters; serotonin & dopamine (Rattus norvegicus) (P23977 whole entry, looked up): as the sequence (P23977 whole entry) above
Chain of Monoamine transporters; serotonin & dopamine (Rattus norvegicus) (P31652 whole entry, looked up): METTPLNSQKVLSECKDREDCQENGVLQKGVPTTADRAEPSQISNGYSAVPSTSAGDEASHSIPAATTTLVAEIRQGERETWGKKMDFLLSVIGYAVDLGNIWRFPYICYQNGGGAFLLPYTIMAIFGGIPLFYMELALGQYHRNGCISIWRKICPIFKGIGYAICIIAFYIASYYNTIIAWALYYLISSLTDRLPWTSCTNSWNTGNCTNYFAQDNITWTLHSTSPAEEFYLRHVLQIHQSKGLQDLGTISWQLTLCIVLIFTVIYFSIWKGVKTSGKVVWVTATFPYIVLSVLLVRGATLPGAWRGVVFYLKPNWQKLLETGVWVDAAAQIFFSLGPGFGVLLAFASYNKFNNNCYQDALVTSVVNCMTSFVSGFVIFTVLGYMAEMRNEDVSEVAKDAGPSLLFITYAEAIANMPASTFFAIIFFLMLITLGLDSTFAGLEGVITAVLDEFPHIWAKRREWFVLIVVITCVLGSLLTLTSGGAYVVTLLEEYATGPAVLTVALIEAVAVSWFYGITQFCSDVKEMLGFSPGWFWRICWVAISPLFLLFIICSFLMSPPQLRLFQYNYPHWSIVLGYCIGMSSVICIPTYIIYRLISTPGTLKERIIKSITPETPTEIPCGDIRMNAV
Chain of Sodium-dependent serotonin transporter (P31652 whole entry): as the sequence (P31652 whole entry, looked up) above

Row | Structure (SMILES) | Ratio [1] | IC50 [2] [nM] | IC50 [3] [nM]
1 | Fc1ccc(CN2CCC(CCOC(c3ccccc3)c3ccc(F)cc3)CC2)cc1 (stereo unspecified) | 89 | 1260 | 14
2 | c1ccc(CN2CCC(CCOC(c3ccccc3)c3ccccc3)CC2)cc1 | 49 | – | –
3 | c1ccc(C(OCCC2CCN(Cc3cccnc3)CC2)c2cccs2)cc1 (stereo unspecified) | 15.9 | 927 | 58.3
4 | Fc1ccc(CN2CCC(CCOC(c3ccccc3)c3ccccc3)CC2)cc1 | 112 | 1920 | –
5 | Nc1ccc(CN2CCC(CCOC(c3ccccc3)c3ccccc3)CC2)cc1 | 15.6 | 1570 | 101
6 | Cc1ccc(CN2CCC(CCOC(c3ccccc3)c3ccccc3)CC2)cc1 | 60.4 | 1390 | 23
7 | c1ccc(C(OCCC2CCN(Cc3cccs3)CC2)c2ccccc2)cc1 | 21 | 1250 | 59.3
8 | COc1ccc(CN2CCC(CCOC(c3ccccc3)c3ccccc3)CC2)cc1 | 45 | 1240 | 27.8
9 | Fc1ccc(CN2CCC(CCOC(c3ccccc3)c3ccc(Cl)cc3)CC2)cc1 (stereo unspecified) | 34.4 | 1810 | 52.4
10 | c1ccc(CN2CCC(CCOC(c3ccccc3)c3cccs3)CC2)cc1 (stereo unspecified) | 27 | 741 | 27.2
11 | O=[N+]([O-])c1ccc(CN2CCC(CCOC(c3ccccc3)c3ccccc3)CC2)cc1 | 108 | 1770 | 16.4
12 | Clc1ccc(CN2CCC(CCOC(c3ccccc3)c3ccccc3)CC2)cc1 | 65.1 | 1610 | 24.7
13 | Fc1ccc(CN2CCC(CCOC(c3ccccc3)c3cccs3)CC2)cc1 (stereo unspecified) | 100 | 1390 | 13.8
14 | Fc1ccc(CN2CCC(CCOC(c3ccccc3)c3ccccc3)CC2)cc1Cl | 90 | 2530 | 28.2
15 | c1ccc(C(OCCC2CCN(Cc3cc4ccccc4s3)CC2)c2ccccc2)cc1 | 8.9 | 1540 | 172
16 | c1ccc(C(OCCC2CCN(Cc3cccnc3)CC2)c2ccccc2)cc1 | 13.9 | 680 | 48.6
17 | Clc1ccc(CN2CCC(CCOC(c3ccccc3)c3ccccc3)CC2)cc1Cl | 33.6 | 2880 | 85.7
18 | Brc1ccc(CN2CCC(CCOC(c3ccccc3)c3ccccc3)CC2)cc1 | 48 | 1490 | 31.1
